Compounds with a hit are over-represented: about 27% of the library has one in this group of screens.
CYP2C9 activ – human CYP2C9 activators, primary screen, biochemical, luminescence; Cytochrome P450 2C9 (Homo sapiens), P11712; recombinant CYP2C9, luciferin-H conversion; hits give high values; factor 1 = untreated enzyme, 0 = blocked; activation factor at 5 µM; hit rate 1.4% among 96,000; AID 1024, 2008;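 active means activation factor of 2 or more for CYP2C9 at a 5 µM dose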;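 further: 0 = sulfaphenazole-blocked wells and 1 = vehicle-only wells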
Target sequence (P11712 whole entry, looked up): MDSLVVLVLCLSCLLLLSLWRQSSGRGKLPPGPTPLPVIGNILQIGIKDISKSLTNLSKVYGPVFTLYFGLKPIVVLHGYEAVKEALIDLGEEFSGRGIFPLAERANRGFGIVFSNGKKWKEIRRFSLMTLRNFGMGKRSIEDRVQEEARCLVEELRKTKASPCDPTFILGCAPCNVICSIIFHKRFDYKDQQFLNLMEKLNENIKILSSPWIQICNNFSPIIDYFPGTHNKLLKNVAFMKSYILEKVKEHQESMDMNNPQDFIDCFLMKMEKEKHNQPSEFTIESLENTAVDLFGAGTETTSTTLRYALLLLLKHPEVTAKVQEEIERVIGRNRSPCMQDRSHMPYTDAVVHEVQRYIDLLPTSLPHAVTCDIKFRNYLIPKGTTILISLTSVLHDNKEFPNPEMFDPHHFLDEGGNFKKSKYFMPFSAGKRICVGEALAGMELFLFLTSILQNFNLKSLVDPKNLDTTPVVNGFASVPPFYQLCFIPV
CYP2C19 act – human CYP2C19 activators, primary screen, biochemical, luminescence; 96,000 tested, under 10 active; recombinant CYP2C19, luciferin-H EGE luminescence; hits give high values; 0 = fully inhibited enzyme, 1 = untreated enzyme; activation factor at 5 µM; Cytochrome P450 2C19 (Homo sapiens), P33261;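 active means activation factor of at least 2 at 5 µM in the primary screen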;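 further: 0 = wells with 2.5 mM tranylcypromine and 1 = vehicle-only wells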
Cav3 T inh – Cav3.2 calcium influx blockers – cell-based, Fluo-4 calcium fluorescence, FDSS, MLSMR library, primary screen | Voltage-dependent T-type calcium channel subunit alpha-1H (Homo sapiens), O95180 | Cav3.2-expressing cells; hits give low values | B-score at 10 µM | hit rate 4% among 100,000;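 active means single-dose well whose peak fluorescence ratio is a statistical outlier from its plate by either plate-standardised score or position-corrected B-score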
CYP2C19 inh – blockers of cytochrome P450 2C19 activity – biochemical, luminescence, ADME assay, primary screen; P33261; CYP2C19 Supersomes, luciferin-H EGE luminescence, 30 min; inhibition, % at 5 µM; hit rate 21% among 96,000; AID 778, 2007;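 active means CYP2C19 inhibition above a set limit at 5 µM in the primary screen, cut at about 50% in these data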;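 further: plate controls were negative control wells for no effect and 2.5 mM tranylcypromine positive control for full effect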
HIV Rev-RRE inh – HIV-1 Rev-RRE binding inhibitors, primary screen, biochemical, FRET, protein-RNA interaction; P05866; Rev peptide-RRE RNA binding; inhibition, % at 8 µM; hit rate 0.79% among 97,000; AID 704, 2007;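 active means inhibition above the screen-wide mean plus 3 SD, cut at about 35% in these data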;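 further: 0% = median DMSO wells and 100% = median Neomycin B control wells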
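System: Cy5-labelled duplex RRE RNA binding fluorescein-labelled HIV Rev peptide; Signal: fluorescein-to-Cy5 FRET, 480 nm excitation; Also added: labelled Rev peptide; Compound: one concentration, 8 µM nominal; Buffer or medium: HEPES pH 7.5 salt buffer with EDTA; Read-out: % inhibition of FRET ratio versus controls; Schedule: 5 min preincubation and 15 min binding, 25 °C.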
CYP2C9 inh – blockers of cytochrome P450 2C9 activity – biochemical, luminescence, ADME assay, primary screen. P11712. CYP2C9 Supersomes, luciferin-H conversion. inhibition, % at 5 µM. hit rate 20% among 96,000. AID 777, 2007;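 active means blocking of liver enzyme CYP2C9 beyond about 50% at 5 µM, limit read from the data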
The depositor's hits bear a star.

Screening O=C(Nc1cccc(Cl)c1)N(CCN1CCOCC1)Cc1ccccc1F returned CYP2C9 activ 0.1, CYP2C19 act 0.6, Cav3 T inh -0.46, CYP2C19 inh 40, HIV Rev-RRE inh 7 and CYP2C9 inh 92*.
For O=C(Nc1nc2n(n1)C(c1ccccc1)C=C(c1ccccc1)N2)c1ccco1 (stereo unspecified) the results were CYP2C9 activ 0.3, CYP2C19 act 0.7, Cav3 T inh -2.5, CYP2C19 inh 31, HIV Rev-RRE inh 46* and CYP2C9 inh 73*.
For COc1cc(C2C(C#N)=C(N)Oc3cc(N)ccc32)cc(OC)c1OC (stereo unspecified) the results were Cav3 T inh -0.51 and HIV Rev-RRE inh 12.
For CCn1nnnc1SCC(=O)NCc1ccc2c(c1)OCO2 the results were Cav3 T inh 0.044 and HIV Rev-RRE inh 5.
Screening CC1CCN(S(=O)(=O)c2ccc(NC(=O)Cc3ccccc3)cc2)CC1 returned CYP2C9 activ 0.1, CYP2C19 act 0.2, Cav3 T inh -5.9*, CYP2C19 inh 78*, HIV Rev-RRE inh 23 and CYP2C9 inh 92*.
For CCCn1c(SCC(=O)OCc2ccccc2)nc2c1c(=O)n(C)c(=O)n2C the results were CYP2C9 activ 0.7, CYP2C19 act 1, Cav3 T inh 2, CYP2C19 inh -1, HIV Rev-RRE inh 8 and CYP2C9 inh 26.
For COc1ccc(N(CC(=O)NCC2CCCO2)S(=O)(=O)c2ccc(C)cc2)cc1OC (stereo unspecified) the results were CYP2C9 activ 0.4, CYP2C19 act 1.2, Cav3 T inh 0.8, CYP2C19 inh -24, HIV Rev-RRE inh 5 and CYP2C9 inh 55*.
For CCOc1ccc(C2CC(c3cccc(Cl)c3)n3nc(N)nc3N2)cc1 (stereo unspecified) the results were CYP2C9 activ 0.9, CYP2C19 act 1, Cav3 T inh -3.1, CYP2C19 inh -2 and CYP2C9 inh 5.
O=C(CSc1nc(Nc2ccccc2)nc(N2CCOCC2)n1)N1CCCC1 was read as CYP2C9 activ 0.8, CYP2C19 act 1, Cav3 T inh 1.4, CYP2C19 inh 4, HIV Rev-RRE inh 5 and CYP2C9 inh 25.
Screening Oc1oc(-c2ccccc2)nc1C=Nc1ccccc1 returned CYP2C9 activ 0.5, CYP2C19 act 0.6, CYP2C19 inh 42, HIV Rev-RRE inh 3 and CYP2C9 inh 48.
`COCCOC(=O)c1c(C)nc(SCC(=O)Nc2ccc(C)cc2)c(C#N)c1-c1ccco1` gave CYP2C9 activ 0.1, CYP2C19 act 0.4, Cav3 T inh -0.012, CYP2C19 inh 64* and CYP2C9 inh 92*.
Cc1ccc(C)c(S(=O)(=O)NCc2ccncc2)c1 was read as CYP2C9 activ 0.7, CYP2C19 act 0.2, Cav3 T inh 0.78, CYP2C19 inh 83*, HIV Rev-RRE inh 6 and CYP2C9 inh 30.
Screening O=C(CSc1nnc2c(Cl)cc(Cl)cn12)N1CCN(S(=O)(=O)c2ccccc2)CC1 returned CYP2C9 activ 1.1, CYP2C19 act 0.9, Cav3 T inh 0.96, CYP2C19 inh 6, HIV Rev-RRE inh 5 and CYP2C9 inh -12.
CC1=C(C(=O)Nc2cccc(C)n2)C(c2ccc3c(c2)OCO3)C2=C(CC(c3ccco3)CC2=O)N1 (stereo unspecified) was read as CYP2C9 activ 0.1, CYP2C19 act 0.1, Cav3 T inh -2.5, CYP2C19 inh 86*, HIV Rev-RRE inh 1 and CYP2C9 inh 94*.
Screening CCOC(=O)/C(C#N)=C\c1ccc(CC)s1 returned CYP2C9 activ 0.8, CYP2C19 act 0.9, Cav3 T inh -0.088, CYP2C19 inh 13, HIV Rev-RRE inh 6 and CYP2C9 inh 18.
O=c1[nH]c(CSc2nnc(-c3cccnc3)n2C2CCCCC2)nc2ccccc12 was read as CYP2C9 activ 0.9, CYP2C19 act 0.4, CYP2C19 inh 62*, HIV Rev-RRE inh 4 and CYP2C9 inh 7.
Screening Cc1cccc(OCCSc2cc(C)nc(N)n2)c1 returned CYP2C9 activ 1.1, CYP2C19 act 0.4, Cav3 T inh -1.4, CYP2C19 inh 55* and CYP2C9 inh -8.
